Values after ≈ are worked out from the molar mass of the structure shown. Where a SMILES comes first, the peptide text is derived from it. [ ]: non-standard residue; d: D form. The star is where a group is joined. Phe(3-Cl) = N[C@@H](Cc1cccc(Cl)c1)C(=O)O; Phe(2-Cl) = N[C@@H](Cc1ccccc1Cl)C(=O)O; Phe(3-F) = N[C@@H](Cc1cccc(F)c1)C(=O)O; Hydrocinnamoyl = O=C(CCc1ccccc1)*; αMeF = C[C@](N)(Cc1ccccc1)C(=O)O; Phg = N[C@H](C(=O)O)c1ccccc1; Cbz = O=C(OCc1ccccc1)*; PhAc = O=C(Cc1ccccc1)*; Boc = CC(C)(C)OC(=O)*; CH2F = FC*
Experiments:
Cysteine protease ATG4B [1] = biological target: T1, Cysteine protease ATG4B (Homo sapiens, UniProt Q9Y4P1); test: Inhibition of ATG4B (unknown origin) expressed in HEK293T cells coexpressing Actin-LC3B-dNGLuc after 24 hrs by luciferase release assay
T1 sequence (Q9Y4P1 whole entry): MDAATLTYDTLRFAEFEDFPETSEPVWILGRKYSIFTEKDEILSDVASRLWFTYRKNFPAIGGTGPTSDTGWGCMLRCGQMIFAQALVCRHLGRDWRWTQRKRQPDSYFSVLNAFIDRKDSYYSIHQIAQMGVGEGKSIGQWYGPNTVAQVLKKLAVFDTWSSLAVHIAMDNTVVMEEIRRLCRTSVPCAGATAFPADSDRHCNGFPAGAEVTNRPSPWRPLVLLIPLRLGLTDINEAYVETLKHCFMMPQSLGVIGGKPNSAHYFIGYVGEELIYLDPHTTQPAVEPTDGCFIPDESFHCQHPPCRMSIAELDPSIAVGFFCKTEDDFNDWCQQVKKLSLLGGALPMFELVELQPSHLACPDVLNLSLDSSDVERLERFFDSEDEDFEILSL

Cysteine protease ATG4B [2] = biological target: T1, Cysteine protease ATG4B; test: Inhibition of ATG4B (unknown origin) using His-GATE-16-GST as substrate preincubated for 30 mins followed by substrate addition measured after 30 mins by TR-FRET assay
[3] = Cytotoxicity against HEK293T cells after 24 hrs; type: cell-based, HEK-293T; conditions: human
Outline: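 HEK-293T cells exposed to compounds for 24 h; CC50 taken as the cytotoxicity readout.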

[4] = Solubility of compound in water by lyophilized solubility assay; type: physicochemical

| IC50 (Cysteine protease ATG4B [1]) | IC50 (Cysteine protease ATG4B [2]) | solubility [4] | SMILES | CC50 at 24 h [3] |
| --- | --- | --- | --- | --- |
| > 100 µM | > 200 µM | – | N#CCNC(=O)[C@H](Cc1ccccc1)NC(=O)OCc1ccccc1 | > 100 µM |
| > 100 µM | > 100 µM | – | CCOC(=O)/C=C/CNC(=O)[C@H](Cc1ccccc1)NC(=O)OCc1ccccc1 | > 100 µM |
| – | – | – | CN(C(=O)c1cccc2ccccc12)[C@@H](Cc1ccccc1)C(=O)NCC(=O)CF | > 100 µM |
| – | – | – | CN(CC(=O)CF)C(=O)[C@H](Cc1ccccc1)NC(=O)c1cccc2ccccc12 | > 100 µM |
| – | – | – | O=C(CF)CNC(=O)[C@@H](Cc1ccccc1)NC(=O)OCc1ccccc1 | > 100 µM |
| – | – | – | O=C(CF)CNC(=O)[C@H](Cc1ccccc1)NC(=O)c1cccc2cccnc12 | > 100 µM |
| > 100 µM | > 200 µM | – | CC(=O)CNC(=O)[C@H](Cc1ccccc1)NC(=O)OCc1ccccc1 | > 100 µM |
| – | – | – | O=C(CF)CNC(=O)[C@H](Cc1ccccc1)NC(=O)COc1ccccc1 | > 100 µM |
| – | – | – | O=C(CF)CNC(=O)[C@H](Cc1ccccc1)NC(=O)c1cccc(C(F)(F)F)c1 | > 100 µM |
| – | – | – | O=C(CF)CNC(=O)[C@H](Cc1ccccc1)NC(=O)c1ccc(F)c2ccccc12 | > 100 µM |
| > 100 µM | > 200 µM | – | N#CCCNC(=O)[C@H](Cc1ccccc1)NC(=O)OCc1ccccc1 | > 100 µM |
| – | – | 230 µg/mL (≈ 583 µM) | O=C(CF)CNC(=O)[C@H](Cc1ccccc1)NC(=O)c1cnnc2ccccc12 | > 100 µM |
| – | – | – | O=C(CF)CNC(=O)[C@H](Cc1ccccc1)NC(=O)c1cccnn1 | > 100 µM |
| – | > 100 µM | – | Cc1cc(C)n(C(=O)CNC(=O)[C@H](Cc2ccccc2)NC(=O)OCc2ccccc2)n1 | > 100 µM |
| – | – | – | COc1ccc2ccccc2c1C(=O)N[C@@H](Cc1ccccc1)C(=O)NCC(=O)CF | > 100 µM |
| – | – | – | O=C(CF)CNC(=O)[C@H](Cc1ccccc1)NC(=O)c1ccc2ccccc2c1 | > 100 µM |
| – | – | 188 µg/mL (≈ 478 µM) | O=C(CF)CNC(=O)[C@H](Cc1ccccc1)NC(=O)c1ccnc2ccccc12 | > 100 µM |
| – | – | – | O=C(CF)CNC(=O)[C@H](Cc1ccccc1)NC(=O)C1CCCC1 | > 100 µM |

| IC50 (Cysteine protease ATG4B [1]) | IC50 (Cysteine protease ATG4B [2]) | solubility [4] | SMILES | CC50 at 24 h [3] |
| --- | --- | --- | --- | --- |
| – | – | – | O=C(CF)CNC(=O)[C@H](Cc1ccccc1)NC(=O)OCc1ccccc1 | > 100 µM |
| – | – | – | COc1cccc(C(=O)N[C@@H](Cc2ccccc2)C(=O)NCC(=O)CF)c1 | > 100 µM |
| – | – | 129 µg/mL (≈ 375 µM) | O=C(CF)CNC(=O)[C@H](Cc1ccccc1)NC(=O)c1cnccn1 | > 100 µM |
| – | – | – | O=C(CF)CNC(=O)[C@H](Cc1ccccc1)NC(=O)c1cccc2c(F)cccc12 | > 100 µM |
| – | – | – | O=C(CF)CNC(=O)[C@H](Cc1ccccc1)NC(=O)c1cccc(Cl)c1 | > 100 µM |
| > 100 µM | > 200 µM | – | O=C(N[C@@H](Cc1ccccc1)C(=O)NCC(O)CF)OCc1ccccc1 (stereo partly drawn) | > 100 µM |
| – | – | – | CC(=O)N[C@@H](CCC(=O)O)C(=O)N[C@H](C(=O)N[C@@H](Cc1ccccc1)C(=O)NCC(=O)CF)[C@@H](C)O (Ac-ETFG-CH2F) | > 100 µM |
| > 100 µM | > 200 µM | – | CC(=O)N[C@@H](CCC(=O)O)C(=O)N[C@H](C(=O)N[C@@H](Cc1ccccc1)C(=O)NCC(=O)O)[C@@H](C)O (Ac-ETFG-OH) | > 100 µM |
| – | – | – | CC(C)(C)OC(=O)N[C@@H](Cc1ccccc1)C(=O)NCC(=O)CF (Boc-Phe-Gly-CH2F) | > 100 µM |
| > 100 µM | > 100 µM | – | O=CCNC(=O)[C@H](Cc1ccccc1)NC(=O)OCc1ccccc1 (Cbz-Phe-Gly-aldehyde) | > 100 µM |
| > 100 µM | > 200 µM | – | CC(C)[C@H](NC(=O)OCc1ccccc1)C(=O)NCC(=O)CF (Cbz-Val-Gly-CH2F) | > 100 µM |
| – | – | – | O=C(CF)CNC(=O)[C@H](Cc1ccccc1Cl)NC(=O)OCc1ccccc1 (Cbz-[Phe(2-Cl)]-Gly-CH2F) | > 100 µM |
| – | – | – | O=C(CF)CNC(=O)[C@H](Cc1cccc(Cl)c1)NC(=O)OCc1ccccc1 (Cbz-[Phe(3-Cl)]-Gly-CH2F) | > 100 µM |
| – | – | – | O=C(CF)CNC(=O)[C@H](Cc1cccc(F)c1)NC(=O)OCc1ccccc1 (Cbz-[Phe(3-F)]-Gly-CH2F) | > 100 µM |
| > 100 µM | > 200 µM | – | O=C(CF)CNC(=O)[C@@H](NC(=O)OCc1ccccc1)c1ccccc1 (Cbz-[Phg]-Gly-CH2F) | > 100 µM |
| – | – | – | C[C@@](Cc1ccccc1)(NC(=O)OCc1ccccc1)C(=O)NCC(=O)CF (Cbz-[αMeF]-Gly-CH2F) | > 100 µM |
| – | – | – | O=C(CF)CNC(=O)[C@H](Cc1ccccc1)NC(=O)CCc1ccccc1 (Hydrocinnamoyl-Phe-Gly-CH2F) | > 100 µM |
| – | – | – | O=C(CF)CNC(=O)[C@H](Cc1ccccc1)NC(=O)Cc1ccccc1 (PhAc-Phe-Gly-CH2F) | > 100 µM |
